# Screening results: PubChem BioAssay, several laboratories
# CHOP UPR activ = apoptotic UPR (CHOP) activation; CHO-CHOP luciferase reporter, luminescence; percent of tunicamycin response over DMSO baseline; activation, % at 10 µM; hit rate 0.34% among 330,000; AID 449763;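 active = at 10 µM dose, activation of 40% or more, normalized to positive control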;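 note: 100% = tunicamycin at 10 µg/mL and 0% = DMSO alone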
#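 Assay system: CHO-CHOP cells, stable luciferase reporter of PERK-eIF2a-CHOP signalling / Buffer or medium: F12 plus 10% serum / Compound dosing: one dose, 10 µM in 0.5% DMSO / Times: 6 h compound treatment, 37 °C / Technique: luciferase luminescence / Read-out: % reporter activation, DMSO baseline versus tunicamycin full activation / Benchmarks: tunicamycin and DMSO controls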
# UPR XBP1 act = adaptive UPR (XBP1) activation; CHO-XBP1 luciferase reporter, IRE1-XBP1 UPR activation, luminescence; percent of tunicamycin response, DMSO as zero; activation, % at 20 µM; hit rate 0.33% among 330,000;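 active = versus positive control, 20 µM dose yields 30% or more activation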;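 note: 100% = tunicamycin at 10 µg/mL and 0% = DMSO only wells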
#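 incubation = overnight seeding at 37 °C, 6 h compound treatment at 37 °C | assay system = CHO-XBP1 cells stably carrying IRE1-XBP1-driven luciferase reporter | input = 1000 cells per well | detection = luciferase luminescence | dosing = single point, 20 µM final compound, 1% DMSO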
# H9c2 protect = modulators protecting cardiomyocytes from myocardial damage; H9c2 cardiomyocytes, H2O2 injury protection, ATPLite, 2 h; protection from H2O2 cell death, % at 20 µM; hit rate 0.63% among 360,000;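 active = compounds giving at least 50% protection of heart cells from peroxide-induced death in the single-dose screen, raw or plate-pattern-corrected value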;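 note: 0% = DMSO wells with peroxide and 100% = DMSO wells without peroxide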
# CHOP inh = inhibitors of CHOP induction in ER stress response | inhibition, % at 10 µM | hit rate 3.8% among 220,000 | CHO-K1 CHOP-promoter luciferase, tunicamycin-induced, 15-18 h;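 active = compounds that reduced the stress-induced luciferase reporter signal by more than about 70% of percent inhibition, limit read from the data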;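 note: 0% = tunicamycin plus vehicle and 100% = wells without tunicamycin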
# hiPSC survival = increases survival of single human iPS cells; AID 602274; hit rate 0.044% among 360,000; hiPSC single-cell survival, ATPlite luminescence; 100% = ROCK inhibitor wells, 0% = DMSO; survival enhancement, % at 20 µM; in the data active = survival enhancement above about 18%;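 note: cells exposed to compounds for 16 hours before the ATP read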
# * hit, by the source's call; nt = no result shown. The full list was thinned out, with hits kept by preference.
SMILES,CHOP UPR activ,UPR XBP1 act,H9c2 protect,CHOP inh,hiPSC survival
CC1(C(=O)NS(=O)(=O)Cc2cccc(Cl)c2)CCN1C(=O)CC1CCCC1 (stereo not given),nt,nt,-3.1,nt,0.1
CNS(=O)(=O)c1cc2c3c(cccc3c1)C(=O)NC2=O,-0.9,-4.7,57.6*,24.5,-0.6
Cc1cc(NC(=O)c2cnn3c(C(F)(F)F)cc(-c4ccccc4)nc23)no1,0.9,0.6,93.4*,5.3,1.7
C[C@]12CCC[C@H](O1)c1c(cc3c(c1O)C(=O)c1c(O)cc(O)cc1C3=O)O2,1.3,3.9,-17.7,nt,-1.2
O=C(C(=O)N(Cc1ccccc1)Cc1ccccc1)c1c(-c2ccccc2)[nH]c2ccccc12,nt,nt,86.5*,nt,0.4
O=C(Nc1cccc2ccccc12)c1ccc(Br)o1,nt,nt,-3.1,-3.8,-2.7
COc1ccc(N=C2S/C(=C\c3ccc(OCC(=O)O)cc3)C(=O)N2CCc2c[nH]c3ccccc23)cc1,-1.6,-4.7,-5.3,-9.3,-0.6
Clc1ccc(CSc2nnc(-c3ccccn3)n2Cc2ccco2)c(Cl)c1,0.4,-1.3,-9.9,82.0*,0.0
CCn1c(CC(=O)Nc2ccc(C)c(Cl)c2)nnc1SCC(=O)Nc1nc(C)cs1,-1.2,0.7,-8.0,78.5*,-1.3
O=C(N/N=C/c1c(O)ccc2ccccc12)c1cccc(C(F)(F)F)c1,3.0,1.3,15.5,77.8*,3.3
O=C(Cn1nnc(-c2ccc(Cl)cc2)n1)NCC1CCCCC1,0.9,1.4,-7.9,90.1*,0.1
O=C(O)/C=C/C(=O)NCCc1ccccc1,-0.5,-3.0,-6.3,-10.0,-0.3
CCN1C(=O)[C@H]2[C@H]3CN=C(SCc4ccc(C#N)cc4)N3[C@@](Cc3ccccc3)(C(=O)OC)[C@H]2C1=O,2.1,-0.2,54.8*,nt,7.3
Cc1cccc(C)c1NC(=O)C1c2ccccc2OCC(=O)N1CCc1ccccc1 (stereo not given),nt,nt,nt,nt,0.0
CCOC(=O)c1ccc(NC(=O)c2nc[nH]c2C(=O)N[C@H](C)c2ccccc2)cc1,0.5,3.1,39.9,70.2*,-4.0
Cc1cc(C)c2c(c1)/C(=N/NS(=O)(=O)c1ccccc1)CCC2,0.9,-1.8,-19.1,16.8,-1.1
O=C(C1CCC(Cn2c(=S)[nH]c3ccccc3c2=O)CC1)N1CCN(c2ccccc2)CC1 (stereo not given),1.2,-2.5,-3.1,nt,5.6
C[C@@H](OC(=O)c1[nH]cnc1C(=O)NCc1ccc(CNC(=O)OC(C)(C)C)cc1)c1ccccc1,1.8,1.8,59.3*,nt,-2.0
CCC(=O)n1nc(-c2cccnc2)nc1NCc1ccccc1,nt,nt,-0.2,13.0,0.2
Cc1ccc2nc(-c3ccc(NS(=O)(=O)c4ccc(F)cc4)cc3)sc2c1,2.7,1.3,-14.2,104.0*,-1.1
COc1ccc(S(=O)(=O)Nc2ccc3c(c2)C(=O)N([C@H](C)CO)C[C@H](C)[C@@H](CN(C)Cc2ccncc2)OCCCC[C@@H](C)O3)cc1,nt,nt,8.8,nt,0.2
COc1ccc2ccccc2c1/C=N/NC(=O)c1cccc(Br)c1,1.8,-3.0,-0.6,33.4,-0.2
c1ccc(-c2nc(-c3ccccn3)no2)cc1,-7.7,-9.3,-21.4,59.7,-6.2
COc1ccc(C(C)=O)cc1COC(=O)Cc1n[nH]c(=O)c2ccccc12,-0.3,-1.8,72.2*,-7.9,-1.3
COCCN=C1NN=C(c2cc(C)n(CC3CCCO3)c2C)CS1 (stereo not given),-1.8,-6.2,-5.9,-3.8,0.3
SMILES,CHOP UPR activ,UPR XBP1 act,H9c2 protect,CHOP inh,hiPSC survival
Cc1cc2c(SCC(=O)Nc3cccc(O)c3)ncnc2s1,nt,nt,-2.5,nt,-0.7
CC(=O)Nc1cc(-c2cccnc2)cn2c(-c3ccc(F)cc3)cnc12,nt,nt,0.5,nt,1.6
COc1ccc([C@H]2N[C@]3(CCCN(CC4CCCCC4)C3=O)[C@H]3C(=O)N(Cc4ccccc4)C(=O)[C@@H]23)cc1,nt,nt,3.3,nt,2.2
Cc1ccc(S(=O)(=O)N2CCC(=O)N(CCOCc3cccc(C(F)(F)F)c3)CC2)cc1,-0.4,1.9,-4.7,79.1*,-0.4
O=C(Nc1ccc(-c2nc3ccccc3o2)c(O)c1)c1cc(-n2cnnc2)ccc1Cl,6.7,12.8,1.5,92.2*,-0.3
O=[N+]([O-])c1nn(-c2ccc3c(c2)OCCO3)n(O)c1=NC1CCCCC1,3.7,-0.8,4.3,86.9*,-2.7
COc1ccc(CN2C[C@@H](CO)O[C@@H](n3cnc4c(N(C)C)ncnc43)C2)cc1,nt,nt,-1.2,nt,-3.2
CC(Oc1ccc(F)cc1)C(=O)Nc1nc(-c2ccccn2)cs1 (stereo not given),1.1,1.3,66.8*,nt,-0.4
CC(=O)NC1=NC(=O)/C(=C/c2cn(C(C)=O)nc2-c2ccccc2)S1,-2.5,0.6,2.4,72.6*,-1.7
